Source: ChEMBL document CHEMBL4406810, “Modifications on the Amino-3,5-dicyanopyridine Core To Obtain Multifaceted Adenosine Receptor Ligands with Antineuropathic Activity” (J Med Chem, 2019)
Activity calls are given as the source filed them. The calls are words filed in the database; no cut-off is given here.

How the values were obtained:
CHO = assay: Effect on cAMP level in wild-type CHO cells at 0.001 to 1 uM by alphascreen assay; assay type: functional, cell-based; details: Cricetulus griseus
Method in brief: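 Compounds at 1 nM to 1 µM final concentrations. cAMP quantified with AlphaScreen kit. Four independent experiments, each in triplicate.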

[1] = molecular target: T1, Adenosine receptor A2b (Homo sapiens) (UniProt P29275); assay: Agonist activity at human A2B expressed in CHO cells assessed as stimulation of cAMP production at 1 uM by alphascreen assay relative to NECA; assay type: functional, cell-based
T1 sequence (whole entry): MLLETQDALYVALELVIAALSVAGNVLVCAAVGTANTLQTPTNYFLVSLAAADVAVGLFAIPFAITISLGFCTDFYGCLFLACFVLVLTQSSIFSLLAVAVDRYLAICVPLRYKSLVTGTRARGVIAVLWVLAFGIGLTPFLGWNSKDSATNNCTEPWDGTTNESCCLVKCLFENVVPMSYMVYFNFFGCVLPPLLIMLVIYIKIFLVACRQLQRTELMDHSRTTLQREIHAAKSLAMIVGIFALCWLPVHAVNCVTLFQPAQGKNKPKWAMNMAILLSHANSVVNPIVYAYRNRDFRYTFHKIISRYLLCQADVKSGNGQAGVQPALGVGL
Method in brief: (§1)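 Compounds tested alone at final 1 nM to 1 µM. cAMP measured by AlphaScreen. Efficacy taken at 1 µM relative to NECA 1 µM (=100%). Four independent experiments in triplicate.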

Adenosine receptor A1 [2] = molecular target: T2, Adenosine receptor A1 (Homo sapiens, UniProt P30542); assay: Inverse agonist activity at human A1AR expressed in CHO cells assessed as increase in forskolin-stimulated cAMP production by alphascreen assay; assay type: functional, cell-based
T2 sequence (P30542 whole entry): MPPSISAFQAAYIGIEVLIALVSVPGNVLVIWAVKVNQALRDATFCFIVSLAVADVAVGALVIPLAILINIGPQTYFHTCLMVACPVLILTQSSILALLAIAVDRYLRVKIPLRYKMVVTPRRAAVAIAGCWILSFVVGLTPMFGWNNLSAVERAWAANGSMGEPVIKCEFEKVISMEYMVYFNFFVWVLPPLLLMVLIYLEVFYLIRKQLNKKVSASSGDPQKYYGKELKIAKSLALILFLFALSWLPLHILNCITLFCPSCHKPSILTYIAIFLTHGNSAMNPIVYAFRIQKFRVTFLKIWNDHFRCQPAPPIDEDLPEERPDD
Method in brief: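 Compounds at 1 nM to 1 µM. cAMP rise measured by AlphaScreen. EC50 from sigmoid fit. Four independent experiments in triplicate.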

Adenosine receptor A2b = molecular target: T3, Adenosine receptor A2b (Homo sapiens, UniProt P29275); assay: Agonist activity at human A2B expressed in CHO cells assessed as stimulation of cAMP production by alphascreen assay; assay type: functional, cell-based; method in brief: as §1
T3 sequence (P29275 whole entry): T1 sequence (whole entry)

Adenosine receptor A2a [3] = molecular target: T4, Adenosine receptor A2a (Homo sapiens, UniProt P29274); assay: Displacement of [3H]ZM241385 from human A2AR expressed in CHO cell membranes measured after 60 mins by scintillation counting method
T4 sequence (P29274 whole entry): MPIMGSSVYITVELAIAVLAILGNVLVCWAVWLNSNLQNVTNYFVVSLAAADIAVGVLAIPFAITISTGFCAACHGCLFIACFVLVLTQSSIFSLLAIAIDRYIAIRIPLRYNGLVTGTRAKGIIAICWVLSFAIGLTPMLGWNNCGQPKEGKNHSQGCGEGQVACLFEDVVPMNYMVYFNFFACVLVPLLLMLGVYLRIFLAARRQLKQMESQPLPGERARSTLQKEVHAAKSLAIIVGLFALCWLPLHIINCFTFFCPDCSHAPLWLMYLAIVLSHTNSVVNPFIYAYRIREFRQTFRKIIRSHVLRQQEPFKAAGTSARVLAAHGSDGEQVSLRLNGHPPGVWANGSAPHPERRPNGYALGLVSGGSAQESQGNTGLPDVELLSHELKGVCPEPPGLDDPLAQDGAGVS
Method in brief: (§2)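 Nonspecific binding defined with 1 µM ZM241385. Filtered on GF/B, scintillation counted. Ki by Cheng–Prusoff. Percent inhibition at 1 µM. Four experiments in triplicate.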

[4] = molecular target: T5, Adenosine receptor A1 (Homo sapiens) (UniProt P30542); assay: Inverse agonist activity at human A1AR expressed in CHO cells assessed as increase in forskolin-stimulated cAMP production by alphascreen assay relative to DPCPX; assay type: functional, cell-based
T5 sequence (whole entry): T2 sequence (P30542 whole entry)
Method in brief: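 Compounds at 1 nM to 1 µM. cAMP rise measured by AlphaScreen. EC50 from sigmoid fit. […] Four independent experiments in triplicate.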

[5] = molecular target: T6, Adenosine receptor A3 (Homo sapiens) (UniProt P0DMS8); assay: Displacement of [125I]ABMECA from human A3R expressed in CHO cell membranes at 1 uM measured after 120 mins by scintillation counting method relative to control
T6 sequence (whole entry): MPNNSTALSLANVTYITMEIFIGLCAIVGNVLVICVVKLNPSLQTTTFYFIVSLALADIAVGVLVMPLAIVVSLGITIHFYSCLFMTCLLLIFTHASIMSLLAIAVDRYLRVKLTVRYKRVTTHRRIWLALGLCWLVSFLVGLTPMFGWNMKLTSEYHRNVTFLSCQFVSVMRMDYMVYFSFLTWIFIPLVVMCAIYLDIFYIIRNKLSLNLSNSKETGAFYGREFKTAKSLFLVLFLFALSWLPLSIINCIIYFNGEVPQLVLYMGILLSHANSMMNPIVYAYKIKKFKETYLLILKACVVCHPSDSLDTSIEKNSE
Method in brief: (§3)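 Nonspecific binding with 1 µM AB-MECA. GF/B filtration and counting. Ki via Cheng–Prusoff. Percent inhibition at 1 µM. Four experiments in triplicate.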

Adenosine receptor A1 [6] = molecular target: T2, Adenosine receptor A1; assay: Displacement of [3H]DPCPX from human A1AR expressed in CHO cell membranes measured after 90 mins by scintillation counting method
Method in brief: (§4)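 Nonspecific binding with 1 µM DPCPX. GF/B filtration and scintillation counting. Ki by Cheng–Prusoff. Inhibition % at 1 µM. Four experiments in triplicate.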

Adenosine receptor A2a [7] = molecular target: T4, Adenosine receptor A2a; assay: Displacement of [3H]ZM241385 from human A2AR expressed in CHO cell membranes at 1 uM measured after 60 mins by scintillation counting method relative to control; method in brief: as §2
Adenosine receptor A3 = molecular target: T7, Adenosine receptor A3 (Homo sapiens, UniProt P0DMS8); assay: Displacement of [125I]ABMECA from human A3R expressed in CHO cell membranes measured after 120 mins by scintillation counting method; method in brief: as §3
T7 sequence (P0DMS8 whole entry): T6 sequence (whole entry)

[8] = molecular target: T1, Adenosine receptor A2b (Homo sapiens); assay: Antagonist activity at human A2BR expressed in CHO cells assessed as inhibition of NECA-stimulated cAMP production at 1 uM by alphascreen assay relative to control; assay type: functional, cell-based
Method in brief: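 Compounds added at 1 nM to 1 µM final, with percent inhibition read at 1 µM. AlphaScreen cAMP read-out. IC50 by sigmoid non-linear regression. Four independent experiments in triplicate.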

[9] = molecular target: T5, Adenosine receptor A1 (Homo sapiens); assay: Displacement of [3H]DPCPX from human A1AR expressed in CHO cell membranes at 1 uM measured after 90 mins by scintillation counting method relative to control; method in brief: as §4
Adenosine receptor A2a [10] = molecular target: T4, Adenosine receptor A2a; assay: Antagonist activity at human A2AR expressed in CHO cells assessed as inhibition of CGS21680-stimulated cAMP production by alphascreen assay; assay type: functional, cell-based

SMILES	Activity (CHO)	Efficacy [1]	EC50 (Adenosine receptor A1 [2])	EC50 (Adenosine receptor A2b)	Ki (Adenosine receptor A2a [3])	Emax [4]	inhibition [5]	Ki (Adenosine receptor A1 [6])	inhibition (Adenosine receptor A2a [7])	Ki (Adenosine receptor A3)	inhibition [8]	inhibition [9]	IC50 (Adenosine receptor A2a [10])
N#Cc1c(N)nc(SCC(=O)c2ccccc2)c(C#N)c1-c1ccco1	inactive	1%	57 nM	> 1000 nM	224 nM	29%	26%	23 nM					
COC(=O)c1ccc(CSc2nc(N)c(C#N)c(-c3ccco3)c2C#N)o1	inactive	7%	185 nM	> 1000 nM		24%	11%	82 nM	1%				
N#CCSc1nc(N)c(C#N)c(-c2ccco2)c1C#N	inactive	1%		> 1000 nM	887 nM			93 nM		582 nM			
N#Cc1c(N)nc(SCC(N)=O)c(C#N)c1-c1ccco1	inactive	17%		> 1000 nM				175 nM	21%	177 nM			
N#Cc1c(N)nc(NCCO)c(C#N)c1-c1ccco1	inactive	1%		> 1000 nM			17%		18%		6%	20%	
N#Cc1c(N)nc(OCCO)c(C#N)c1-c1ccco1	inactive	11%		> 1000 nM			3%	632 nM	25%				
COC(=O)c1cccc(CSc2nc(N)c(C#N)c(-c3cccnc3)c2C#N)c1	inactive	15%	6.26 nM	> 1000 nM	636 nM	72%	8%	1.18 nM					
N#Cc1c(N)nc(SCc2ccccn2)c(C#N)c1-c1ccco1	inactive	9%	3.41 nM	> 1000 nM	108 nM	30%		2.71 nM		134 nM			
N#Cc1c(N)nc(SCCO)c(C#N)c1-c1ccsc1	inactive	8%	142 nM	> 1000 nM		62%	33%	60 nM	9%				
N#Cc1c(NC2CCCC2)nc(SCCO)c(C#N)c1-c1ccco1	inactive	1%		> 1000 nM				742 nM	8%	780 nM			
N#Cc1c(N)nc(NCCO)c(C#N)c1-c1cccnc1	inactive	1%		> 1000 nM			8%		1%			1%	
N#Cc1c(Nc2ccc(I)cc2)nc(SCCO)c(C#N)c1-c1ccco1	inactive	1%		> 1000 nM			8%		1%			10%	
COC(=O)CSc1nc(N)c(C#N)c(-c2ccco2)c1C#N	inactive	4%		> 1000 nM			25%	108 nM	17%				
COC(=O)c1cccc(CSc2nc(N)c(C#N)c(-c3ccoc3)c2C#N)c1	inactive	7%	4.35 nM	> 1000 nM	96 nM	51%	1%	2.11 nM					
N#Cc1c(N)nc(SCCO)c(C#N)c1-c1ccoc1	inactive	32%	58 nM	852 nM		39%	34%	19 nM	19%		38%		
N#Cc1cccc(CSc2nc(N)c(C#N)c(-c3ccco3)c2C#N)c1	inactive	7%	4.82 nM	> 1000 nM	93 nM	100%		1.02 nM		668 nM			
N#Cc1c(N)nc(SCC(=O)OCc2ccccc2)c(C#N)c1-c1ccco1	inactive	10%	192 nM	> 1000 nM		53%	1%	86 nM	8%				
N#Cc1c(N)nc(SCCO)c(C#N)c1-c1ccco1	inactive	7%	128 nM	> 1000 nM		83%	29%	57 nM	27%		33%		
N#Cc1c(N)nc(SCc2ccncc2)c(C#N)c1-c1ccco1	inactive	14%		> 1000 nM	114 nM			40 nM		678 nM	40%		
CC(=O)Nc1nc(SCCO)c(C#N)c(-c2ccco2)c1C#N	inactive	3%		> 1000 nM				243 nM	11%	211 nM			
N#Cc1c(N)nc(NCCO)c(C#N)c1-c1cccs1	inactive	1%		> 1000 nM			29%	324 nM	33%		4%		
N#Cc1c(N)nc(SCc2cccnc2)c(C#N)c1-c1ccco1	inactive	1%	2.73 nM	> 1000 nM	24 nM	47%		1.42 nM		948 nM			83 nM
N#Cc1c(N)nc(SCCO)c(C#N)c1-c1cccnc1	inactive	18%	94 nM	> 1000 nM		75%	22%	35 nM	7%				
CCCn1c(=O)c2[nH]c(C3CCCC3)nc2n(CCC)c1=O		1%											
COC(=O)c1cccc(CSc2nc(N)c(C#N)c(-c3cccs3)c2C#N)c1	inactive	62%	3.85 nM	982 nM	693 nM	56%	15%	2.72 nM					
N#Cc1c(N)nc(SCCO)c(C#N)c1-c1cccs1	inactive	69%	107 nM	885 nM		74%		52 nM	1%	554 nM			
